# ChEMBL document CHEMBL5058577, “EUbOPEN Chemogenomics Library 2 (Multiplex)” (2022)
# Test system: Fibroblast
# Assay: Multiplex assay against human fibroblast
# Type: toxicity, cell-based
# Summary of the method: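 Live cells were stained at seeding with Hoechst33342, BioTracker Green Microtubule Cytoskeleton Dye, MitoTracker Red and Annexin V Alexa Fluor 680, then imaged on a CQ1 microscope at 37°C and 5% CO2 after compound addition. CellPathfinder machine-learning gating split cells into Hoechst high-intensity objects or normal cells. Normal cells were split into healthy, pyknosed or fragmented nuclei, and pyknosed cells into mitotic or apoptotic. Tubulin, mitochondrial-mass and membrane-permeability phenotypes are per cents of healthy-nucleus cells.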
# [1] = 12 h, 1 µM, compound concentration 1 uM, replicate 1
# [2] = 12 h, 1 µM, compound concentration 1 uM, replicate 2
# [3] = 12 h, 10 µM, compound concentration 10 uM, replicate 1
# [4] = 12 h, 10 µM, compound concentration 10 uM, replicate 2
# [5] = 24 h, 1 µM, compound concentration 1 uM, replicate 1
# [6] = 24 h, 1 µM, compound concentration 1 uM, replicate 2
# [7] = 24 h, 10 µM, compound concentration 10 uM, replicate 1
# [8] = 24 h, 10 µM, compound concentration 10 uM, replicate 2
# [9] = 48 h, 1 µM, compound concentration 1 uM, replicate 1
# [10] = 48 h, 1 µM, compound concentration 1 uM, replicate 2
# [11] = 48 h, 10 µM, compound concentration 10 uM, replicate 1
# [12] = 48 h, 10 µM, compound concentration 10 uM, replicate 2
smiles,measurement,setting,value
C[C@H](NC(=O)CNC(=O)c1cccc(Cl)c1)c1ccccc1,Population Apoptotic (%),[1],50%
same,Population Fragmented Nuclei (%),[1],18%
same,Population Healthy Nuclei (%),[1],71%
same,Population Hoechst High Intensity Objects (%),[1],0%
same,Population Membrane Permeable-Phenotype (%),[1],0%
same,Population Mitochondria Different-Phenotype (%),[1],4%
same,Population Mitotic Cells (%),[1],50%
same,Population Normal (%),[1],100%
same,Population Pyknosed Nuclei (%),[1],10%
same,Population Tubulin-Different-Phenotype (%),[1],17%
same,Total Cell Count,[1],94
same,Population Apoptotic (%),[2],44%
same,Population Fragmented Nuclei (%),[2],28%
same,Population Healthy Nuclei (%),[2],53%
same,Population Hoechst High Intensity Objects (%),[2],3%
same,Population Membrane Permeable-Phenotype (%),[2],6%
same,Population Mitochondria Different-Phenotype (%),[2],2%
same,Population Mitotic Cells (%),[2],56%
same,Population Normal (%),[2],96%
same,Population Pyknosed Nuclei (%),[2],18%
same,Population Tubulin-Different-Phenotype (%),[2],41%
same,Total Cell Count,[2],140
same,Population Apoptotic (%),[3],48%
same,Population Fragmented Nuclei (%),[3],15%
same,Population Healthy Nuclei (%),[3],58%
same,Population Hoechst High Intensity Objects (%),[3],2%
same,Population Membrane Permeable-Phenotype (%),[3],0%
same,Population Mitochondria Different-Phenotype (%),[3],8%
same,Population Mitotic Cells (%),[3],51%
same,Population Normal (%),[3],97%
same,Population Pyknosed Nuclei (%),[3],26%
same,Population Tubulin-Different-Phenotype (%),[3],35%
same,Total Cell Count,[3],106
same,Population Apoptotic (%),[4],43%
same,Population Fragmented Nuclei (%),[4],31%
same,Population Healthy Nuclei (%),[4],43%
same,Population Hoechst High Intensity Objects (%),[4],1%
same,Population Membrane Permeable-Phenotype (%),[4],13%
same,Population Mitochondria Different-Phenotype (%),[4],3%
same,Population Mitotic Cells (%),[4],56%
same,Population Normal (%),[4],98%
same,Population Pyknosed Nuclei (%),[4],24%
same,Population Tubulin-Different-Phenotype (%),[4],54%
same,Total Cell Count,[4],124
same,Population Apoptotic (%),[5],43%
same,Population Fragmented Nuclei (%),[5],17%
same,Population Healthy Nuclei (%),[5],65%
same,Population Hoechst High Intensity Objects (%),[5],1%
same,Population Membrane Permeable-Phenotype (%),[5],1%
same,Population Mitochondria Different-Phenotype (%),[5],3%
same,Population Mitotic Cells (%),[5],56%
same,Population Normal (%),[5],98%
same,Population Pyknosed Nuclei (%),[5],17%
same,Population Tubulin-Different-Phenotype (%),[5],25%
same,Total Cell Count,[5],93
same,Population Apoptotic (%),[6],33%
same,Population Fragmented Nuclei (%),[6],30%
same,Population Healthy Nuclei (%),[6],50%
same,Population Hoechst High Intensity Objects (%),[6],3%
same,Population Membrane Permeable-Phenotype (%),[6],8%
same,Population Mitochondria Different-Phenotype (%),[6],4%
same,Population Mitotic Cells (%),[6],66%
same,Population Normal (%),[6],96%
same,Population Pyknosed Nuclei (%),[6],19%
same,Population Tubulin-Different-Phenotype (%),[6],42%
same,Total Cell Count,[6],145
same,Population Apoptotic (%),[7],52%
same,Population Fragmented Nuclei (%),[7],14%
same,Population Healthy Nuclei (%),[7],61%
same,Population Hoechst High Intensity Objects (%),[7],2%
same,Population Membrane Permeable-Phenotype (%),[7],1%
same,Population Mitochondria Different-Phenotype (%),[7],3%
same,Population Mitotic Cells (%),[7],48%
same,Population Normal (%),[7],97%
same,Population Pyknosed Nuclei (%),[7],24%
same,Population Tubulin-Different-Phenotype (%),[7],45%
same,Total Cell Count,[7],107
same,Population Apoptotic (%),[8],56%
same,Population Fragmented Nuclei (%),[8],33%
same,Population Healthy Nuclei (%),[8],45%
same,Population Hoechst High Intensity Objects (%),[8],5%
same,Population Membrane Permeable-Phenotype (%),[8],5%
same,Population Mitochondria Different-Phenotype (%),[8],7%
same,Population Mitotic Cells (%),[8],43%
same,Population Normal (%),[8],94%
same,Population Pyknosed Nuclei (%),[8],20%
same,Population Tubulin-Different-Phenotype (%),[8],64%
same,Total Cell Count,[8],118
same,Population Apoptotic (%),[9],33%
same,Population Fragmented Nuclei (%),[9],20%
same,Population Healthy Nuclei (%),[9],67%
same,Population Hoechst High Intensity Objects (%),[9],1%
same,Population Membrane Permeable-Phenotype (%),[9],0%
same,Population Mitochondria Different-Phenotype (%),[9],0%
same,Population Mitotic Cells (%),[9],66%
same,Population Normal (%),[9],98%
same,Population Pyknosed Nuclei (%),[9],12%
same,Population Tubulin-Different-Phenotype (%),[9],26%
same,Total Cell Count,[9],95
same,Population Apoptotic (%),[10],40%
same,Population Fragmented Nuclei (%),[10],29%
same,Population Healthy Nuclei (%),[10],52%
same,Population Hoechst High Intensity Objects (%),[10],3%
same,Population Membrane Permeable-Phenotype (%),[10],4%
same,Population Mitochondria Different-Phenotype (%),[10],2%
same,Population Mitotic Cells (%),[10],60%
same,Population Normal (%),[10],96%
same,Population Pyknosed Nuclei (%),[10],17%
same,Population Tubulin-Different-Phenotype (%),[10],44%
same,Total Cell Count,[10],147
same,Population Apoptotic (%),[11],68%
same,Population Fragmented Nuclei (%),[11],15%
same,Population Healthy Nuclei (%),[11],56%
same,Population Hoechst High Intensity Objects (%),[11],7%
same,Population Membrane Permeable-Phenotype (%),[11],1%
same,Population Mitochondria Different-Phenotype (%),[11],15%
same,Population Mitotic Cells (%),[11],31%
same,Population Normal (%),[11],92%
same,Population Pyknosed Nuclei (%),[11],27%
same,Population Tubulin-Different-Phenotype (%),[11],50%
same,Total Cell Count,[11],112
same,Population Apoptotic (%),[12],69%
same,Population Fragmented Nuclei (%),[12],38%
same,Population Healthy Nuclei (%),[12],50%
same,Population Hoechst High Intensity Objects (%),[12],4%
same,Population Membrane Permeable-Phenotype (%),[12],6%
same,Population Mitochondria Different-Phenotype (%),[12],5%
same,Population Mitotic Cells (%),[12],30%
same,Population Normal (%),[12],95%
same,Population Pyknosed Nuclei (%),[12],11%
same,Population Tubulin-Different-Phenotype (%),[12],67%
same,Total Cell Count,[12],121
